Screening data from PubChem.
Most compounds without a hit are left out; they make up all but 1.3% or so of the library.
RTF Ca sens inh = cardiac RTF calcium desensitization; P19429+P45379; inhibition, % at 7.15 µM; 340,000 compounds, 0.12% hits; IANBD-labeled cardiac RTF, Ca2+ fluorescence; AID 493244;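 active means inhibition above the mean inhibition of all tested compounds plus 3 SD, cut at about 17% in these data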;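 further: assay run at fixed EC70 calcium of 1.6 mM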
Keap1 Nrf2 FP = disrupts human Keap1 binding to Nrf2 peptide. Q14145. Keap1 Kelch-Nrf2 peptide fluorescence polarization, 1536-well. inhibition, % at 9.4 µM. 340,000 compounds, 0.15% hits. AID 504523; in the data active means inhibition above about 12%;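 further: human Keap1 Kelch domain with fluorescein labeled Nrf2 9mer peptide probe; 0% = neutral control wells and 100% = peptide positive control; higher means more block of Keap1 binding to Nrf2 peptide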
Target sequence (Q14145 whole entry, looked up, the tested form may be a part): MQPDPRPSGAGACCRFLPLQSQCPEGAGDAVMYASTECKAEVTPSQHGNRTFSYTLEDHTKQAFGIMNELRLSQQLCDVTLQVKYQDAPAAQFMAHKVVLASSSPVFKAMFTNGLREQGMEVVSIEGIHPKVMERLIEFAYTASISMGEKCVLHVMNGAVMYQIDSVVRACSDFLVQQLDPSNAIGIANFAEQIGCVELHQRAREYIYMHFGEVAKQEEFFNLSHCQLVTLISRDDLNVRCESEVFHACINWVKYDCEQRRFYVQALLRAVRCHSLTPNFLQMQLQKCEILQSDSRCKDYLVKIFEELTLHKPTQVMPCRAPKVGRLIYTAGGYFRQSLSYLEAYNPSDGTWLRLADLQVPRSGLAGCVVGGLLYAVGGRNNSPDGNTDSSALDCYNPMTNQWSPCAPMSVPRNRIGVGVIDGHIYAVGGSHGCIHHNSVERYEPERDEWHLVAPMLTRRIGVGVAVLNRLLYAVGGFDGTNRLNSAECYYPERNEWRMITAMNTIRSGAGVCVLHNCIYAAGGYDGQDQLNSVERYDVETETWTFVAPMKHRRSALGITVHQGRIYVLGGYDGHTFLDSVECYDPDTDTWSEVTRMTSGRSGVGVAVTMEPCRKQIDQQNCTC
CAL PDZ FP-1 = human CAL PDZ-peptide interaction inhibition. purified CAL PDZ, TMR-peptide fluorescence polarization, 1 h. inhibition, % at 20 µM. 330,000 compounds, 0.02% hits;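 active means highest replicate inhibition of at least 40%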;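 further: plate controls were DMSO neutral control wells for no effect and unlabeled competitor peptide control wells for full effect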
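Material: tagged CAL PDZ domain; buffer or medium: 25 mM sodium phosphate pH 7.4, 150 mM NaCl, TCEP, IgG, Thesit; compound dosing: single point, 20 µM; schedule: 1 h incubation at room temperature before polarization reading; measured by: FP readout, S and P plane fluorescence; read-out basis: percent inhibition from loss of millipolarization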
LANA DNA inh = inhibitors of KSHV LANA C-terminal domain DNA binding; 340,000 compounds, 0.078% hits; AID 504423; MBP-C-LANA/FAM-LBS DNA binding, fluorescence polarization; inhibition, % at 9 µM;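 active means highest replicate inhibition at or above 60% at 9 µM, even if other replicates fall short; inactive means all replicates below 60% inhibition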;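 further: 0% = neutral control wells and 100% = 4 µM acridine orange control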
cardiac RTF act = increases calcium sensitivity of human cardiac regulated thin filaments; IANBD-labeled TnC RTF fluorescence at EC20 calcium; 0% EC20 calcium, 100% full calcium; activation, % at 7.2 µM; 340,000 compounds, 0.24% hits; AID 493008;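 active means activation above the mean over all tested compounds plus 3 SD, cut at about 30% in these data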;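 further: rise in fluorescence read as greater calcium sensitivity of cardiac thin filaments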
CAL PDZ FP-2 = CAL PDZ (human) peptide binding inhibition; AID 602252; inhibition, % at 24.9 µM; 300,000 compounds, 0.92% hits; purified CAL PDZ, TMR-peptide fluorescence polarization, 1 h;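 active means mean inhibition of at least 30% with at least half of replicates also reaching 30%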;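 further: 0% = DMSO neutral control and 100% = excess unlabeled competitor peptide PRC23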
RTF inh confirm = cardiac RTF calcium sensitivity inhibition, confirmation | reconstituted cardiac thin filaments, calcium sensitivity fluorescence | 360 compounds, 8% hits | AID 504635 | shares compounds with RTF Ca sens inh | inhibition, % at 7.15 µM; in the data active means inhibition above about 18%
* = called active by the depositor; . = not tested or not shown; ! = a repeat was not active.

SMILES	RTF Ca sens inh	Keap1 Nrf2 FP	CAL PDZ FP-1	LANA DNA inh	cardiac RTF act	CAL PDZ FP-2	RTF inh confirm
COc1cc(/C=C/C(=O)OCC(=O)NC(=O)NC23CC4CC(CC(C4)C2)C3)ccc1OCC#N	18*	-3	-3	-1	5	1	-2
COc1cc(OC)c(S(=O)(=O)N2CCOCC2)cc1S(=O)(=O)N1CCOCC1	-3	1	-2	-1	2	-4	.
O=C(NCCN1CCOCC1)c1cccc(S(=O)(=O)Nc2cc(Cl)ccc2Cl)c1	-1	2	-1	-2	-10	-2	.
N#Cc1ccc(CSc2ccc(S(=O)(=O)N3CCCC3)cn2)cc1	1	-5	-1	-1	3	-5	.
Cc1cc(C(=O)Nc2ccccc2C(=O)O)oc1C	-7	-3	-1	0	4	1	.
CC/C(=C(\c1ccc(O)cc1)c1ccc(OCCN(C)C)cc1)c1ccccc1	18*	-2	0	0	2	-2	-1
O=C(O)c1ccc2c(c1)C(=O)/C(=C/c1ccccc1)C2=O	-13	2	-3	19	0	0	.
O=C(NCCN1CCN(C(=O)c2cccc(Br)c2)CC1)C(=O)NCc1ccccc1	0	2	0	0	-3	-2	.
CN(C)S(=O)(=O)c1ccc(NC(=O)N2CCN(c3ccccc3Cl)CC2)cc1	19*	1	-1	-1	-6	1	-3
O=C(O)c1ccc2nc(-c3ccco3)c(-c3ccco3)nc2c1	47*	5	-2	30	-30	-2	70*
NS(=O)(=O)c1cc(C(=O)O)cc(N2CCCC2)c1Oc1ccccc1	19*	-1	0	-1	0	-6	-3
CCc1cccc(NC(=O)C2CCCN(S(=O)(=O)c3cccs3)C2)c1 (centres undefined)	24*	2	-3	0	4	6	-2
CCOc1ccccc1-c1nc(-c2ccc(NC(=O)Cc3ccccc3OC)cc2)no1	18*	1	-3	-1	1	-2	-4
O=C(Nc1cc(S(=O)(=O)N2CCCCCC2)ccc1OCC(F)(F)F)c1cnccn1	4	3	-1	0	-3	0	.
Cc1nn(CC(=O)c2ccc3c(c2)OCCO3)c(=O)c(C#N)c1C	-5	-7	0	2	2	0	.
N=C1/C(=C\c2ccc(-c3cccc(Cl)c3)o2)C(=O)N=C2SC=C(c3ccccc3)N12	-3	-3	-3	1	-6	-1	.
COc1ccccc1Nc1ccc2c(O)cc(S(=O)(=O)O)cc2c1	18*	8	1	119*	-24	3	4
Cc1ccc(OC(=O)Nc2ccccc2)cc1	-2	-4	0	-1	12	-1	.
COc1ccc(N2C(=O)CSC2c2ccccc2[N+](=O)[O-])cc1 (centres undefined)	19*	-1	-1	2	0	-5	1
CC(=O)Oc1ccc(C)cc1-n1nc2ccccc2n1	20*	-1	-1	0	0	1	-7
Cc1nnc(-n2ncc(C#N)c2N)c2nn(-c3cccc(Cl)c3)c(C)c12	-2	-4	0	3	-4	4	.
CCn1c(=O)cc(SCC(=O)Nc2cccc(C)n2)c2ccccc21	18*	2	-2	1	-4	6	-4
Cc1nnc(C)n1N	18*	-6	0	0	-1	.	-4
CCOc1ccc(NS(=O)(=O)c2cc(C(=O)N3CCC3)ccc2Cl)cc1	-9	0	-1	1	0	-8	.
C[C@H](O)CC(=O)O	19*!	-3	0	0	-8	-4	-3
CCN(CC)c1ccc(S(=O)(=O)N2CCOCC2)cc1NC(=O)CN1C(=O)NC2(CCC(C)CC2)C1=O (centres undefined)	-17	-3	-1	0	3	-6	.
CCOC(=O)c1c(NC(=O)COC(=O)c2cccnc2OCC)sc(C(=O)N(CC)CC)c1C	-5	-3	-2	-3	3	-6	.
